Data reported in ChEMBL document CHEMBL4038313, “Expanding the Antiviral Spectrum of 3-Fluoro-2-(phosphonomethoxy)propyl Acyclic Nucleoside Phosphonates: Diamyl Aspartate Amidate Prodrugs” (J Med Chem, 2017).

How the values were obtained:
[1] = Selectivity index, ratio of CC50 for HEL cells to EC50 for thymidine kinase expressing Varicella-Zoster virus Oka; format: toxicity; conditions: human, read-out: Ratio CC50/EC50
Procedure, shortened: (§1)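 HEL fibroblast monolayers inoculated with 100 CCID50 HCMV (AD-169, Davis) or 20 PFU VZV (TK+ Oka, TK− 07-1). Adsorbed 1–2 h, inoculum removed, then incubated with compound dilutions. HCMV cytopathicity or VZV plaques scored once untreated infected controls reached completion. EC50 is 50% reduction. SI is CC50/EC50, and the potency ratio is the ratio of EC50s.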

[2] = Cytotoxic activity against HEL cells assessed as reduction in cell proliferation after 3 days by coulter counting method; format: cell-based; conditions: human
Procedure, shortened: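 HEL cells seeded at 5 × 10^3/well, grown 24 h, then given compound for 3 days at 37 °C. Cell number counted by Coulter counter. CC50 is 50% reduction of proliferation relative to untreated controls, read from graphic plots.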

Human betaherpesvirus 5 [3] = test: Antiviral activity against HCMV Davis strain infected in HEL cells assessed as inhibition of virus-induced cytopathic effect; format: functional, cell-based; conditions: Human betaherpesvirus 5, Davis; procedure, shortened: as §1
Hepatitis B virus = test: Antiviral activity against HBV ayw1 infected in human HepG2(2.2.15) cells assessed as reduction in viral replication by measuring extracellular viral DNA copy number after 6 days by real-time qPCR method; format: functional, cell-based; conditions: ayw1, HepG2 2.2.15, 144 h
Procedure, shortened: (§2)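 HepG2.2.15 cells (two copies of HBV ayw1 genome), 1.5 × 10^4/well in DMEM with 2% FBS and 380 μg/mL G418. After 16–24 h, compound added in triplicate, medium with compound renewed at day 3. Supernatant collected at day 6, Pronase-treated, and extracellular HBV DNA measured by TaqMan qPCR (precore/core) against an HBV DNA standard curve. EC50/EC90 derived; CC50 by MTS uptake.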

[4] = Stability of the compound in phosphate buffer of pH 8 at 1 mg after 1 hr by 31P NMR spectroscopy; format: physicochemical; conditions: pH 8, 1 h
Procedure, shortened: (§3)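 1 mg compound in 0.2 mL acetone-d6 plus 0.3 mL pH 8 buffer (0.1 M Na2HPO4 adjusted with 0.1 M HCl). In situ 31P NMR (202 MHz) at 37 °C, spectra every 30 min over 14 h.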

[5] = Selectivity index, ratio of CC50 for human TZM-bl cells to EC50 for CXCR4-tropic HIV-1 NL4-3 infected in human TZM-bl cells; format: toxicity, cell-based; conditions: read-out: Ratio CC50/EC50
[6] = test system: Human immunodeficiency virus 1; test: Potency index, ratio of (S)-9-[3-Fluoro-2-(phosphonomethoxy)propyl]adenine EC50 to compound EC50 for CCR5 tropic HIV1 BaL infected in human TZM-bl cells; format: functional
[7] = Selectivity index, ratio of CC50 for human PHA-stimulated PBMCs to IC50 for CCR5 tropic HIV1 BaL infected in human PHA-stimulated PBMC
[8] = Stability of the compound in phosphate buffer of pH 8 at 1 mg after 14 hrs by 31P NMR spectroscopy; format: physicochemical; conditions: read-out: Stability; procedure, shortened: as §3
[9] = test system: Human immunodeficiency virus 1; test: Selectivity ratio of EC50 for tenofovir-resistant CXCR4-tropic HIV-1 NL4-3 harboring reverse transcriptase K65R mutant infected in human MT4 cells to EC50 for CXCR4-tropic HIV-1 NL4-3 infected in human MT4 cells; format: functional
Procedure, shortened: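 MT-4 cells, 1 × 10^4 per well, given compound dilutions and wild-type NL4-3 or K65R NL4-3. Virus titred to give 85–95% cell killing at day 6. Incubated 6 days at 37 °C, 5% CO2. Viability read by XTT at 450/650 nm. EC50 from CPE reduction and toxicity from uninfected drug wells, by four-parameter fit. Fold change is K65R EC50 over wild-type EC50.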

[10] = Cytotoxicity against human TZM-bl cells assessed as cell viability by tetrazolium dye assay; format: cell-based
[11] = Selectivity index, ratio of CC50 for HEL cells to EC50 for thymidine kinase deficient Varicella-Zoster virus 07-1; format: toxicity; conditions: human, read-out: Ratio CC50/EC50; procedure, shortened: as §1
[12] = Selectivity index, ratio of CC50 for HepG2.2.15 cells to EC50 for HBV ayw1 infected in human HepG2(2.2.15) cells assessed as reduction in viral replication by measuring extracellular viral DNA copy; procedure, shortened: as §2
[13] = test system: Human immunodeficiency virus 1; test: Antiviral activity against CXCR4-tropic HIV-1 NL4-3 infected in human PHA-stimulated PBMC assessed as inhibition of viral replication by measuring reduction in p24 antigen production preincubated with cells for 30 mins followed by viral infection measured on day 10 post infection in presence of IL-2 by ELISA; format: functional; conditions: Human immunodeficiency virus 1, NL4-3
Procedure, shortened: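 PBMCs stimulated with 2 μg/mL PHA for 3 days at 37 °C, then 5 × 10^5 cells/ml preincubated 30 min at 37 °C with serial compound dilutions plus 2 ng/mL IL-2. Infected with 1500 pg/well HIV-1 BaL or 500 pg/well other isolates. IL-2 re-added on days 3 and 6. Supernatant p24 Ag measured by ELISA at day 10. EC50 is 50% inhibition of replication.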

Human betaherpesvirus 5 [14] = test: Antiviral activity against Human cytomegalovirus AD169 infected in HEL cells assessed as inhibition of virus-induced cytopathic effect; format: functional, cell-based; conditions: Human betaherpesvirus 5, AD169, HEL; procedure, shortened: as §1
[15] = Stability of the compound in pH 1 buffer at 2 mg after 5 hrs by 31P NMR spectroscopy; format: physicochemical; conditions: pH 1, 5 h
Procedure, shortened: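 2.0 mg compound in 0.2 mL acetone-d6 plus 0.3 mL pH 1 buffer (equal parts 0.2 M HCl and 0.2 M KCl). In situ 31P NMR (202 MHz) at 37 °C, spectra every 30 min over 14 h.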

## CCCCCOC(=O)C[C@H](NP(=O)(CO[C@H](CF)Cn1cnc2c(N)ncnc21)Oc1ccccc1)C(=O)OCCCCC (some centres not stated)
[1]
  selectivity ratio: 39
[2]
  CC50 at 72 h: 1960 nM
Human betaherpesvirus 5 [3]
  EC50: 6280 nM
Hepatitis B virus
  EC50: 10 nM
  EC90: 1970 nM
[4]
  Stability: Stable
[5]
  selectivity ratio: 3320
[6]
  Ratio EC50: 1500
[7]
  Ratio CC50/IC50: >113
[8]
  remaining at 14 h: 58%
[9]
  Ratio EC50: 5.7
[10]
  CC50: 33200 nM
[11]
  selectivity ratio: 34
[12]
  Ratio CC50/EC50: 2256
[13]
  IC50: 3 nM
Human betaherpesvirus 5 [14]
  EC50: 3970 nM
[15]
  Stability: Stable
